Experimental findings from article PMC7237957 (European Heart Journal Cardiovascular Imaging, 2019) are described below.

Holding throughout (assay type): binding
The target of test [1] is T1, human thrombus (Homo sapiens, UniProt P00488).
T1 sequence (P00488 39-732 limits assumed): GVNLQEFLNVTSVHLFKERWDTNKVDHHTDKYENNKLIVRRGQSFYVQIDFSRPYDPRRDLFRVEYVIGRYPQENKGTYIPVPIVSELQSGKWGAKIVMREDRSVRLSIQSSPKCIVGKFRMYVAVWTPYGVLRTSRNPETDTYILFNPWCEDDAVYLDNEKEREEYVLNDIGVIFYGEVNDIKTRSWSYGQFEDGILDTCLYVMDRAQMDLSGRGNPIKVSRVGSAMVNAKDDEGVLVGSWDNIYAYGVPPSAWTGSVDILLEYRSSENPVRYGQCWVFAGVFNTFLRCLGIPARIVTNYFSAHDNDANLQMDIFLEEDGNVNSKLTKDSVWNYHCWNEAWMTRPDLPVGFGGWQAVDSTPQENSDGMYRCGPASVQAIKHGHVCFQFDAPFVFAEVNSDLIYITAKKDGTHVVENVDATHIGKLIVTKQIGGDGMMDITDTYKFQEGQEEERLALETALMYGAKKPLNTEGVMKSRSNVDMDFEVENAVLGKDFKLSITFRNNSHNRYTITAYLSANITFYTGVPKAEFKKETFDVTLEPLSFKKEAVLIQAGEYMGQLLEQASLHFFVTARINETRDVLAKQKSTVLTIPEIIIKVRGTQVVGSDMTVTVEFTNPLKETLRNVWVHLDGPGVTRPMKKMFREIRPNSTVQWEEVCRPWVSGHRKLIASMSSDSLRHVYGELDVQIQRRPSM
The experiment in a line: Autoradiography of ex vivo human thrombus sections with blocking. The following applies: human explanted thrombus sections; 5 μM co-incubated. A digest of the protocol:
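Paraffin-embedded cross-sections of ex vivo human thrombi (n = 3) were de-paraffinised, rehydrated and incubated 2 h at 37°C with 18F-tracer alone or co-incubated with unlabelled tracer, scrambled peptide or iodoacetamide (each 5 μM), in quadruplicate. Slides were washed twice in phosphate buffer, air-dried and exposed to a phosphor screen. Equal ROIs gave greyscale pixel intensity; %SB = tracer-only minus inhibitor-section activity.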

Test [2] deals with T2, Factor XIIIa (Homo sapiens, UniProt P00488).
T2 sequence (P00488 39-732 limits assumed): T1 sequence (P00488 39-732 limits assumed)
The following applies: co-infusion of iodoacetamide 10 mg/mL, n = 10. In outline:
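Native blood from healthy male volunteers was pumped at 10 mL/min for 5 min through three 37°C chambers over porcine aortic strips (intima removed), at 212 s−1 (low shear) or 1690 s−1 (high shear), then flushed with saline. Tracer was infused at 4.6 ± 0.5 MBq/mL, or 5.5 ± 0.9 MBq/mL with 10 mg/mL iodoacetamide. Strips were scanned by NanoPET/CT; equal thrombus VOIs (kBq/mL) were divided by infused MBq.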

Test [3] addresses T3, rodent carotid thrombus (Rattus norvegicus, UniProt O08619).
T3 sequence (O08619 39-732 limits assumed): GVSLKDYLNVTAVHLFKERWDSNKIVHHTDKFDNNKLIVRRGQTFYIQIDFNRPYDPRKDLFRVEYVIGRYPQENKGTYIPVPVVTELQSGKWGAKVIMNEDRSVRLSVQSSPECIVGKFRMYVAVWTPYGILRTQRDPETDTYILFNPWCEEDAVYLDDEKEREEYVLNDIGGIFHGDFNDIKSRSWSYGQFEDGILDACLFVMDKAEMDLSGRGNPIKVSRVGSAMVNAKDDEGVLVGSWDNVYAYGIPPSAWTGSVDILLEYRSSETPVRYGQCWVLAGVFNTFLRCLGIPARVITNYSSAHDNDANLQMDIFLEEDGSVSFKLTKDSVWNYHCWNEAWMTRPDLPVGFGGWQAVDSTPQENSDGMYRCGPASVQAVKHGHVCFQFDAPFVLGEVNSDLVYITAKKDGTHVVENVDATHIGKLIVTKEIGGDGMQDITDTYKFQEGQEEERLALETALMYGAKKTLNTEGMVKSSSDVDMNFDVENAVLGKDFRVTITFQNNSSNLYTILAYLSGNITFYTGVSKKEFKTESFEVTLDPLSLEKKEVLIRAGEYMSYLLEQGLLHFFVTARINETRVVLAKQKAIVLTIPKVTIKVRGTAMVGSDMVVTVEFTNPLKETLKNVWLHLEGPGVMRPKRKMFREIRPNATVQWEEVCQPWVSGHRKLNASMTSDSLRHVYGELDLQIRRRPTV
The following applies: rodent explanted thrombus sections; 5 μM co-incubated. In outline: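 Thrombosed left common carotid (ferric chloride model) was harvested from one rat after sacrifice. Sections were de-paraffinised, rehydrated and incubated 2 h at 37°C with 18F-tracer alone or with 5 μM unlabelled tracer, scrambled peptide or iodoacetamide. They were then washed, dried and exposed to a phosphor screen. Greyscale intensity was read in equal ROIs; %SB = tracer-only minus inhibitor sections.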

Like-named read-outs stand apart in the source and are kept apart here.

For the compound `NC(=O)CI` [iodoacetamide, Iodoacetamide], the “Effect on 18F-ENC2015 uptake (autoradiography)” value in test [1] and in test [3] was “no effect” each time. The results for the “Reduction of 18F-ENC2015 thrombus binding” value in test [2] (high shear thrombi) and in test [2] (low shear thrombi) were 87% and 88%, respectively.
